In ChEMBL document CHEMBL1140988 (Eur J Med Chem, 2008):

Columns and labels:
Cannabinoid receptor 2 [1] = biological target: T1, Cannabinoid receptor 2 (Homo sapiens, UniProt P34972); test: Displacement of [3H]WIN-55212-2 from human CB2 receptor expressed in CHO cells at 10 uM; format: cell-based
Procedure, shortened: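 Human CB2 expressed in CHO cell membranes, competitive binding run by an outside contract lab. [3H]-WIN 55212-2 at 0.8 nM was displaced by test compound at 10 μM. Specific binding is total minus non-specific, the latter measured with excess unlabelled ligand. Reported as % displacement of control specific binding, n = 2.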

Cannabinoid receptor 1 [2] = biological target: T2, Cannabinoid receptor 1 (Homo sapiens, UniProt P21554); test: Displacement of [3H]CP-55940 from human CB1 receptor expressed in CHO cells at 10 uM; format: cell-based
T2 sequence (P21554 whole entry): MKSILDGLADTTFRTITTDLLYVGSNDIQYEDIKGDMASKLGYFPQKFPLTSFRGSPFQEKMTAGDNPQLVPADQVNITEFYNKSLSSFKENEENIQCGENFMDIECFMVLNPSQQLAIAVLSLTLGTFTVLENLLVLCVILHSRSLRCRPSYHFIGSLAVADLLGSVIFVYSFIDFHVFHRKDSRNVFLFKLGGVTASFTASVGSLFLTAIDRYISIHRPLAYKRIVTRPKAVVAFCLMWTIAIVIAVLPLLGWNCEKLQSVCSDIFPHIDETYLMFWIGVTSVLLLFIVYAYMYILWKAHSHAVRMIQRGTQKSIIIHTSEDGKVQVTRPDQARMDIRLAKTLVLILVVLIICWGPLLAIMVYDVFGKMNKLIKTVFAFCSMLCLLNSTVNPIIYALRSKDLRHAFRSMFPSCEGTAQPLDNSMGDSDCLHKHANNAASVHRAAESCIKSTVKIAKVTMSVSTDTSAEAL
Procedure, shortened: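 Competitive binding on membranes of CHO cells expressing human CB1, run by an outside contract lab. Radioligand was [3H]-CP 55940 at 0.5 nM and test compound was at 10 μM. Non-specific binding was set with an excess of unlabelled ligand. Values are % of control specific binding (displacement), n = 2.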

Cannabinoid receptor 1 [3] = biological target: T2, Cannabinoid receptor 1; test: biochemical; format: cell-based, CHO
Cannabinoid receptor 2 [4] = biological target: T1, Cannabinoid receptor 2; test: Displacement of [3H]WIN-55212-2 from human CB2 receptor expressed in CHO cells; format: cell-based
Procedure, shortened: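 Non-specific binding was defined with excess unlabelled ligand. Ki was derived from IC50 by the Cheng-Prusoff equation, Ki = IC50/(1 + L/KD), using radioligand concentration and KD.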

T1 sequence (P34972 whole entry): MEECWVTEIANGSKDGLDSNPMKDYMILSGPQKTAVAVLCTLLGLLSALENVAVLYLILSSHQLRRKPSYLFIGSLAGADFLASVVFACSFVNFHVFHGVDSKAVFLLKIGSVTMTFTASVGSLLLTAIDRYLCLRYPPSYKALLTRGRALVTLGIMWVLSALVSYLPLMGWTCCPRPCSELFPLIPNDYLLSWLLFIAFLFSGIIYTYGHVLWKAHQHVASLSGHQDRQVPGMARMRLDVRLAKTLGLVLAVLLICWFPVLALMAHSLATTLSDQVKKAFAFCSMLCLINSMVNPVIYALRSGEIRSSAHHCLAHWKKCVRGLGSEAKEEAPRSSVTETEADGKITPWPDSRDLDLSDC

| Activity (Cannabinoid receptor 2 [1]) [%] | Activity (Cannabinoid receptor 1 [2]) [%] | Ki (Cannabinoid receptor 1 [3]) [nM] | Ki (Cannabinoid receptor 2 [4]) [nM] | Structure (SMILES) |
| --- | --- | --- | --- | --- |
| 45 | 59 |  |  | O=C(c1cnn(-c2ccc(Cl)cc2Cl)c1-c1ccc(Cl)cc1)N1CCCCC1 |
| 42 | 78 |  |  | CN1CCN(NC(=O)c2cnn(-c3ccc(Cl)cc3Cl)c2-c2ccc(I)cc2)CC1 |
| 59 | 64 |  |  | O=C(NC1CCCCC1)c1cnn(-c2ccc(Cl)cc2Cl)c1-c1ccc(I)cc1 |
| 44 | 76 |  |  | O=C(NC12CC3CC(CC(C3)C1)C2)c1cnn(-c2ccc(Cl)cc2Cl)c1-c1ccc(I)cc1 |
| 46 | 48 |  |  | Cc1ccc(-c2c(C(=O)NC3CCCCC3)cnn2-c2ccc(Cl)cc2Cl)cc1 |
| 43 | 84 | 1000 |  | O=C(NC1CC1)c1cnn(-c2ccc(Cl)cc2Cl)c1-c1ccc(Br)cc1 |
| 18 | 69 |  |  | O=C(NC1CCCCC1)c1cnn(-c2ccc(Cl)cc2Cl)c1-c1ccc(F)cc1 |
| 52 | 68 |  |  | O=C(NC1CCCCC1)c1cnn(-c2ccc(Cl)cc2Cl)c1-c1ccc(Cl)cc1 |
| -9 | 30 |  |  | O=C(NN1CCOCC1)c1cnn(-c2ccc(Cl)cc2Cl)c1-c1ccc(F)cc1 |
| 56 | 86 |  |  | O=C(NN1CC2CCCC2C1)c1cnn(-c2ccc(Cl)cc2Cl)c1-c1ccc(Cl)cc1 (centres undefined) |
| 37 | 79 |  |  | O=C(NN1CCCCC1)c1cnn(-c2ccc(Cl)cc2Cl)c1-c1ccc(Cl)cc1 |
| 27 | 29 |  |  | Cc1ccc(-c2c(C(=O)NN3CCCCC3)cnn2-c2ccc(Cl)cc2Cl)cc1 |
| 7 | 62 |  |  | O=C(NC1CC1)c1cnn(-c2ccc(Cl)cc2Cl)c1-c1ccc(F)cc1 |
| 43 | 49 |  |  | O=C(c1cnn(-c2ccc(Cl)cc2Cl)c1-c1ccc(Cl)cc1)N1CCCC1 |
| 44 | 84 |  |  | O=C(NC1CCCCCCC1)c1cnn(-c2ccc(Cl)cc2Cl)c1-c1ccc(Cl)cc1 |
| 12 | 65 |  |  | O=C(NN1CCOCC1)c1cnn(-c2ccc(Cl)cc2Cl)c1-c1ccc(Cl)cc1 |
| 60 | 88 | 1100 |  | O=C(NC1CCCCCC1)c1cnn(-c2ccc(Cl)cc2Cl)c1-c1ccc(Br)cc1 |

| Activity (Cannabinoid receptor 2 [1]) [%] | Activity (Cannabinoid receptor 1 [2]) [%] | Ki (Cannabinoid receptor 1 [3]) [nM] | Ki (Cannabinoid receptor 2 [4]) [nM] | Structure (SMILES) |
| --- | --- | --- | --- | --- |
| -12 | 67 | 2600 | 30000 | CN1CCN(NC(=O)c2cnn(-c3ccc(Cl)cc3Cl)c2-c2ccc(Br)cc2)CC1 |
| 61 | 90 | 1100 |  | O=C(NC1CCCCCC1)c1cnn(-c2ccc(Cl)cc2Cl)c1-c1ccc(I)cc1 |
| -23 | 61 | 16000 |  | CN1CCN(NC(=O)c2cnn(-c3ccc(Cl)cc3Cl)c2-c2ccc(Cl)cc2)CC1 |
| 22 | 72 |  |  | O=C(NC12CC3CC(CC(C3)C1)C2)c1cnn(-c2ccc(Cl)cc2Cl)c1-c1ccc(Cl)cc1 |
| 7 | 43 |  |  | O=C(NN1CCCCC1)c1cnn(-c2ccc(Cl)cc2Cl)c1-c1ccc(F)cc1 |
| 69 | 58 |  |  | O=C(c1cnn(-c2ccc(Cl)cc2Cl)c1-c1ccc(Cl)cc1)N1CCc2ccccc2C1 |
| 60 | 91 | 210 |  | O=C(NC1CC1)c1cnn(-c2ccc(Cl)cc2Cl)c1-c1ccc(I)cc1 |
| 14 | 39 |  |  | O=C(NCCN1CCCCC1)c1cnn(-c2ccc(Cl)cc2Cl)c1-c1ccc(Cl)cc1 |
| 30 | 87 | 850 | 21000 | O=C(NC1CC1)c1cnn(-c2ccc(Cl)cc2Cl)c1-c1ccc(Cl)cc1 |
| 55 | 74 |  |  | O=C(NN1CCCCC1)c1cnn(-c2ccc(Cl)cc2Cl)c1-c1ccc(Br)cc1 |
| 84 | 94 | 1300 | 1900 | O=C(NN1CCCCC1)c1cnn(-c2ccc(Cl)cc2Cl)c1-c1ccc(I)cc1 |
| 44 | 81 |  |  | O=C(NC1CCCCC1)c1cnn(-c2ccc(Cl)cc2Cl)c1-c1ccc(Br)cc1 |
| 64 | 75 |  |  | O=C(NN1CCCCCC1)c1cnn(-c2ccc(Cl)cc2Cl)c1-c1ccc(Cl)cc1 |
| 70 | 58 |  |  | COc1ccc(-c2c(C(=O)NN3CCCCC3)cnn2-c2ccc(Cl)cc2Cl)cc1 |
| 76 | 64 |  |  | COc1ccc(-c2c(C(=O)NC3CCCCC3)cnn2-c2ccc(Cl)cc2Cl)cc1 |
| 50 | 78 |  |  | O=C(NC1CCCCCC1)c1cnn(-c2ccc(Cl)cc2Cl)c1-c1ccc(Cl)cc1 |
| 61 | 82 |  |  | O=C(NC1CCCC1)c1cnn(-c2ccc(Cl)cc2Cl)c1-c1ccc(Cl)cc1 |
